Experimental data collected from several papers.
Each line is one published result; the experiments were not run side by side.
Effect on: cell growth or viability

Compound | cell line | assay | conditions | quantity | value
C/C=C(/C)C(=O)O[C@@H]1[C@H](OC(C)=O)c2c(ccc3ccc(=O)oc23)OC1(C)C | HEp-2 | WST-1 | – | IC50 | 53.5 µM
Cc1cn([C@H]2C[C@H](N=[N+]=[N-])[C@@H](CO)O2)c(=O)[nH]c1=O | TZM-bl | MTT | 48 h | CC50 | > 200 µg/mL
CC(=O)OC1c2c(ccc3ccc(=O)oc23)OC(C)(C)C1OC(=O)C(C)(O)C(C)O (stereo not drawn) | MCF7 | WST-1 | – | IC50 | 6.1 µM
c1cc(CN2CCCNCCNCCCNCC2)ccc1CN1CCCNCCNCCCNCC1 | TZM-bl | – | – | CC50 | > 1 µM
O=[N+]([O-])c1ccc(-c2nc3cc(F)ccc3[nH]2)o1 | HEp-2 | resazurin | 72 h | CC50 | 3.1 µM
O=c1oc2c(O)c(O)cc3c(=O)oc4c(O)c(O)cc1c4c23 | TZM-bl | MTT | 48 h | CC50 | 469 µg/mL
CSc1ccc(OCc2ncc([N+](=O)[O-])n2C)cc1 | THP-1 | MTT | 72 h | CC50 | > 62.5 µM
C=C(C)[C@@H]1CC[C@]2(C(=O)O)CC[C@]3(C)[C@H](CC[C@@H]4[C@@]5(C)CC[C@H](O)C(C)(C)[C@@H]5CC[C@]43C)[C@@H]12 | WS1 | – | 48 h | IC50 | 36 µM
CC(C)(C)CC(C)(C)Nc1c(-c2ccccc2)nc2ncccn12 | MCF7 | MTT | 25 µM, 48 h | viability | 44.9%
OC[C@@H]1[C@@H](O)[C@H](O)[C@@H](O)CN1CC/C=C/CCOc1cc(F)ccc1F | MDBK | MTT | – | CC50 | > 500 µM
COC(=O)[C@]1(O)C[C@@H](O)[C@@H](O)[C@H](OC(=O)/C=C/c2ccc(O)c(O)c2)C1 | HEp-2 | WST-1 | – | IC50 | 21.2 µM
C=C1C(=O)O[C@H]2[C@H]1CC/C(C)=C/CC[C@@]1(C)O[C@@H]21 | THP-1 | ATP luminescence | 17 h | IC50 | 8.89 µM
C=C(C)[C@H](CC=C(C)C)Cc1c(O)cc(O)c2c1O[C@H](c1ccc(O)cc1O)CC2=O | MCF7 | MTT | 48 h | IC50 | 19.2 µM
O=[N+]([O-])c1ccc(-c2nc3cc(Cl)ccc3[nH]2)o1 | HEp-2 | resazurin | 72 h | CC50 | 5 µM
CC(=O)O[C@@H]1c2c(ccc3ccc(=O)oc23)OC(C)(C)[C@@H]1OC(=O)C1(C)OC1C (stereo partly drawn) | HEp-2 | WST-1 | – | IC50 | 36.4 µM
